Assay [1] has as its target T1, PDK3 (Homo sapiens, UniProt Q15120). Briefly: Fluorescence quenching binding study with purified PDK3. The essentials:
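Intrinsic tryptophan fluorescence quenching of refolded His-tagged human PDK3 (4 μM) at 25 ± 0.1 °C in 50 mM Tris pH 8.0. Test compounds come from 10–30 mM DMSO stocks and are titrated at 0.1–4.0 μM or 2–12 μM. Excitation 280 nm, emission 300–400 nm, blank subtracted, triplicates averaged. Ka and number of sites come from a modified Stern–Volmer plot.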

The subject of another assay is A549 cells. Briefly: Cell proliferation MTT assay, A549. The class given is cell-based. The following applies: Homo sapiens, A549, 48 h, read-out: IC50, cell growth inhibition. An outline of the steps: (§1)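 Cells at 37 °C, 5% CO2: A549 in F12K medium; HepG2 and HEK293 in DMEM with 10% heat-inactivated FBS and 1% penicillin-streptomycin; kept under 30 passages. Test compound at 0–250 μM for 48 h in 200 μl, then MTT with absorbance at 570 nm. Viability is given as % of untreated control and plotted against concentration. Doxorubicin is the positive control.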

Assay [2] deals with T1, PDK3. Briefly: Isothermal titration calorimetry of PDK3 with EA. It is filed as binding. The following applies: ITC, 25 °C, four-site model. The essentials:
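VP-ITC at 25 °C with PDK3 (30 μM) in the cell and 1% v/v DMSO added to the protein. Test compound is injected from the syringe: a 2 μl first injection, then 10 μl injections at 300 s intervals, stirring at 320 rpm. Heat of dilution is subtracted. The isotherm is fitted to a four-set-of-sites model for Ka, n, ΔH and ΔS.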

The next assay concerns HepG2 cells. Briefly: Cell proliferation MTT assay, HepG2. It is filed as cell-based. The following applies: Homo sapiens, HepG2, 48 h, read-out: IC50, cell growth inhibition. An outline of the steps:
as §1

The target of assay [3] is T1, PDK3. Briefly: Enzyme inhibition assay. The class given is biochemical. The essentials:
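Recombinant full-length human PDK3, His-tagged, expressed in E. coli BL21 Gold, purified from inclusion bodies by Ni-NTA and refolded by dialysis. Enzyme 5 μM with 200 μM ATP and test compound 0–30 μM, 15–20 min at 25 °C in 50 mM Tris, 100 mM NaCl, pH 8.0. Released phosphate read by malachite green at 620 nm against a 0.0–8 nmol phosphate standard curve. Triplicates, at least three independent experiments.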

SMILES strings stand for the structures.

T1 sequence (Q15120 whole entry): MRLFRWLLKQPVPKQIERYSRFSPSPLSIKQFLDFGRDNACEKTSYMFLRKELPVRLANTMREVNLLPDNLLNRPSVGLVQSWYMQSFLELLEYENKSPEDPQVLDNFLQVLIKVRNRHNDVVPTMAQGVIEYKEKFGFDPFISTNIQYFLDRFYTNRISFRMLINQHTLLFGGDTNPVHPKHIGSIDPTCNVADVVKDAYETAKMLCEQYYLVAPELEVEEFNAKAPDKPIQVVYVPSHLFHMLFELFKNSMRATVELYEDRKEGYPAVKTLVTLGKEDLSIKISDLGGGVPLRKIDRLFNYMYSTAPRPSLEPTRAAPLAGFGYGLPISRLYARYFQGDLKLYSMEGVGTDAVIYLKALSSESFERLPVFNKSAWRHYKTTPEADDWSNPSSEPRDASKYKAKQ

`CC(C)=CCCC(C)=CC=O` (mixture of isomers) [Citral] had a Kd on PDK3 [1] of 0.177 µM.
On the same count and under the same terms, for `COc1cc(CNC(=O)CCCC/C=C/C(C)C)ccc1O` [Capsaicin] the value was 0.271 µM.
As to `O=c1oc2c(O)c(O)cc3c(=O)oc4c(O)c(O)cc1c4c23` [Ellagic acid], the values for the IC50 with A549 cells, in the assay on HepG2 cells and on PDK3 [3] were 23.4 ± 1.33 µM, 36.7 ± 3.22 µM and around 5 µM, respectively. At PDK3 [2] (site 1), the “ΔS1 (entropy change)” value is “ΔS1 = 9.13 cal mol^−1 deg^−1”. Besides, the “ΔS2 (entropy change)” value at PDK3 [2] (site 2) is given as “ΔS2 = −927 cal mol^−1 deg^−1”. Also, at PDK3 [2] (site 3), the “ΔS3 (entropy change)” value is “ΔS3 = −1950 cal mol^−1 deg^−1”. The “ΔS4 (entropy change)” value on PDK3 [2] (site 4) is recorded as “ΔS4 = −2090 cal mol^−1 deg^−1”. Besides, the dissociation constant (Kd) is 106 µM at PDK3 [2] (Ka1 (association constant), site 1); 8.47 µM at PDK3 [2] (Ka2 (association constant), site 2); 25.6 µM at PDK3 [2] (Ka3 (association constant), site 3); 33.7 µM at PDK3 [2] (Ka4 (association constant), site 4); 0.00373 µM at PDK3 [1].
Compound `CC1(C)O[C@H]2CC(=O)OC[C@]23[C@H]2CC[C@@]4(C)[C@H](c5ccoc5)OC(=O)[C@H]5O[C@]54[C@]2(C)C(=O)C[C@@H]13` [Limonin] gave a Kd on PDK3 [1] of 0.0316 µM.
As for `CCC(C)(C)C(=O)O[C@H]1C[C@@H](C)C=C2C=C[C@H](C)[C@H](CC[C@@H]3C[C@@H](O)CC(=O)O3)[C@H]21` [Simvastatin, reference compound], the dissociation constant (Kd) on PDK3 [1] was 2.59 µM.
At PDK3 [1], `C[C@H]1[C@H](C)CC[C@]2(C(=O)O)CC[C@]3(C)C(=CC[C@@H]4[C@@]5(C)CC[C@H](O)C(C)(C)[C@@H]5CC[C@]43C)[C@H]12` [Ursolic acid] had a Kd of 1.76 µM.
On to `COc1cc(C=O)ccc1O` [Vanillin], for which binding at PDK3 [1] was characterised by a dissociation constant (Kd) of 5.62 µM.
